Source: ChEMBL document CHEMBL3352556, “Neural cell activation by phenolic compounds from the Siberian larch (Larix sibirica)” (J Nat Prod, 2014)
Active and inactive are the calls of the source. No cut-off for these calls is given here.

What was measured:
Schwann [1] = assay: Stimulation of process formation/elongation of C57BL/6J mouse Schwann cells after 24 hrs by microscopy; format: functional, cell-based
Method in brief: (§1)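 Schwann cells from dorsal root ganglia of 6- to 8-day-old mice were seeded at 1.25 × 10^4 cells/well on PLL and cultured serum-free. Compound (0.1% DMSO final; DMSO control) was added 1 h after seeding and cells were fixed at 24 h. Process length was measured microscopically. Duplicates, ≥100 cells per treatment, 3 independent experiments, mean ± SEM.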

Mus musculus [2] = species on record: Mus musculus; assay: Induction of neurite outgrowth in C57BL/6J mouse motoneurons at 1 to 200 nM after 24 hrs by microscopy; format: functional
Method in brief: (§2)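 Motoneurons came from spinal cords of E14.5 mice, were seeded at 1.25 × 10^4 cells/well on poly-L-ornithine and cultured serum-free. Compound was added 1 h after seeding (0.1% DMSO final; DMSO control) and cells were fixed at 24 h. Neurite length was measured microscopically. Duplicates, ≥100 cells per treatment, 3 independent experiments, mean ± SEM.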

Mus musculus [3] = species on record: Mus musculus; assay: Induction of neurite outgrowth in C57BL/6J mouse primary cerebellar neurons after 24 hrs by microscopy; format: functional
Method in brief: (§3)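 Cerebellar granule neurons from 6- to 8-day-old mice were plated at 2.5 × 10^4 cells/well on PLL in defined serum-free medium. Compound (100 pM–1 μM; 0.1% DMSO final, DMSO control) was added 1 h post-seeding and cells were fixed at 24 h. Neurite length was measured by microscopy. Duplicates, ≥100 cells per treatment, 3 independent experiments, mean ± SEM.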

Astrocyte = assay: Reduction in migration of C57BL/6J mouse brain astrocytes assessed as distance of migration at 100 nM after 8 to 48 hrs by scratch injury assay (reference value: 700 um); format: functional
[4] = Stimulation of process formation/elongation of C57BL/6J mouse Schwann cells at 100 pM to 100 nM after 24 hrs by microscopy relative to DMSO-treated control; format: functional; method in brief: as §1
[5] = Induction of neurite outgrowth in C57BL/6J mouse primary cerebellar neurons at 100 nM after 24 hrs by microscopy relative to DMSO-treated control; format: functional; method in brief: as §3
Schwann [6] = assay: Stimulation of process formation/elongation of C57BL/6J mouse Schwann cells at 1 uM after 24 hrs by microscopy; format: functional, cell-based; method in brief: as §1
[7] = Induction of migration of C57BL/6J mouse cerebellar primary neuron at 100 nM after 48 hrs by microscopy relative to DMSO-treated control; format: functional
[8] = Induction of migration of C57BL/6J mouse cerebellar primary neuron assessed as cell population migrating to >301 um at 100 nM after 48 hrs by microscopy (reference value: 3 %); format: functional
[9] = Cytotoxicity against C57BL/6J mouse primary cerebellar neurons assessed as reduction in cell viability at 1 uM after 24 hrs by microscopy
[10] = Cytotoxicity against C57BL/6J mouse Schwann cells at 1 uM after 24 hrs by microscopy; format: cell-based
[11] = Induction of migration of C57BL/6J mouse cerebellar primary neuron assessed as cell population migrating to 1- 150 um at 100 nM after 48 hrs by microscopy (reference value: 72 %); format: functional
[12] = Induction of migration of C57BL/6J mouse cerebellar primary neuron assessed as cell population migrating to 151- 300 um at 100 nM after 48 hrs by microscopy (reference value: 25 %); format: functional
Mus musculus [13] = species on record: Mus musculus; assay: Induction of neurite outgrowth in C57BL/6J mouse motoneurons at 500 nM after 24 hrs by microscopy; format: functional; method in brief: as §2
[14] = Induction of neurite outgrowth in C57BL/6J mouse dorsal root ganglion neurons at 100 nM after 24 hrs by microscopy relative to DMSO-treated control; format: functional, DRG neuron
Method in brief: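 Dorsal root ganglion neurons from 6- to 8-day-old mice were seeded at 1.25 × 10^4 cells/well on PLL in serum-free culture. 100 nM compound (0.1% DMSO final) was added 1 h after seeding. Cells were fixed after 24 h and neurite length was measured by microscopy versus DMSO control. Duplicates, ≥100 cells per treatment, 3 independent experiments, mean ± SEM.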

COc1cc([C@H]2c3cc(O)c(OC)cc3C[C@@H](CO)[C@@H]2CO)ccc1O [ISOLARICIRESINOL]
Activity (Schwann [1]): Dose-dependent effect
Activity (Mus musculus [2]): Active
Activity (Mus musculus [3]): Dose-dependent effect
Activity (Astrocyte): 500 µm
fold change (FC) [4]: 1.8
fold change (FC) [5]: 1.6
Activity (Schwann [6]): inactive
fold change (FC) [7]: 1.2
Activity [8]: 8%
Activity [9]: Non-toxic
Activity [10]: Non-toxic
Activity [11]: 68%
Activity [12]: 24%
Activity (Mus musculus [13]): inactive

COc1cc(C[C@@H](CO)[C@H](CO)Cc2ccc(O)c(OC)c2)ccc1O [(+)-SECOISOLARICIRESINOL]
Activity (Schwann [1]): Dose-dependent effect
Activity (Mus musculus [2]): Active
Activity (Mus musculus [3]): Dose-dependent effect
Activity (Astrocyte): 500 µm
fold change (FC) [4]: 1.8
fold change (FC) [5]: 1.6
Activity (Schwann [6]): inactive
fold change (FC) [7]: 1.2
Activity [8]: 8%
Activity [9]: Non-toxic
Activity [10]: Non-toxic
Activity [11]: 65%
Activity [12]: 27%
Activity (Mus musculus [13]): inactive

O=C1c2c(O)cc(O)cc2O[C@H](c2ccc(O)c(O)c2)[C@H]1O [(+)-TAXIFOLIN]
fold change (FC) [14]: 1.7
Activity (Schwann [1]): Dose-dependent effect
Activity (Mus musculus [2]): Active
Activity (Mus musculus [3]): Dose-dependent effect
Activity (Astrocyte): 500 µm
fold change (FC) [4]: 1.9
fold change (FC) [5]: 1.6
Activity (Schwann [6]): inactive
fold change (FC) [7]: 1.4
Activity [8]: 12%
Activity [9]: Non-toxic
Activity [10]: Non-toxic
Activity [11]: 59%
Activity [12]: 29%
Activity (Mus musculus [13]): inactive
